Experimental findings from ChEMBL document CHEMBL1133105, “Antimalarial, antitrypanosomal, and antileishmanial activities and cytotoxicity of bis(9-amino-6-chloro-2-methoxyacridines): influence of the linker” (J Med Chem, 2000) are described below.

The first assay has as its system Leishmania infantum. Description: Percentage of activity against Leishmania infantum at 1.56 uM. The format is functional.
Details: not given
The essentials: (§1)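 Starch-stimulated mouse peritoneal macrophages, 30 000/well, infected after 24 h with spleen-derived L. infantum amastigotes (10:1) together with 2-fold drug dilutions (12.5–1.56 µM). Incubated 7 days at 37 °C, 5% CO2. Wright-stained slides scored microscopically as % reduction of total parasite load or of infected macrophages. Uninfected treated cultures judged microscopically for macrophage toxicity.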
Take `COc1ccc2nc3cc(Cl)ccc3c(NCCCN(CCCNc3c4ccc(Cl)cc4nc4ccc(OC)cc34)C(=O)C(CC(=O)OC3CCCCC3)NC(=O)OC(C)(C)C)c2c1` (stereo not drawn): the “Antileishmanial activity (% reduction of parasite load)” value is recorded as 20%.

With `COc1ccc2nc3cc(Cl)ccc3c(NCCCN(CCCNc3c4ccc(Cl)cc4nc4ccc(OC)cc34)C(=O)C(CN)NC(=O)OC(C)(C)C)c2c1` (stereo not drawn), the “Antileishmanial activity (% reduction of parasite load)” value is recorded as 0%.

A further assay has as its system MRC5. Description: Cytotoxicity on MRC-5 cells at 3.13 uM. The following applies: Homo sapiens. The format is functional. Summed up:
(§2)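 MRC-5 human diploid embryonic lung cells seeded at 5 000/well, washed after 24 h, then given 2-fold drug dilutions (25, 12.5, 6.25, 3.13 µM) in RPMI + 5% FCS, final DMSO below 0.5%. Incubated 7 days at 37 °C, 5% CO2. MTT colorimetric read-out, scored as % reduction of absorbance at 540 nm versus untreated controls.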
Take `COc1ccc2nc3cc(Cl)ccc3c(NCCCN(CCCNc3c4ccc(Cl)cc4nc4ccc(OC)cc34)C(=O)C(CC(=O)OC3CCCCC3)NC(=O)OC(C)(C)C)c2c1` (stereo not drawn): the cytotoxicity at 3.13 µM was determined as 40%.

Turning to `COc1ccc2nc3cc(Cl)ccc3c(NCCCN(CCCNc3c4ccc(Cl)cc4nc4ccc(OC)cc34)C(=O)C(CN)NC(=O)OC(C)(C)C)c2c1` (stereo not drawn), the cytotoxicity at 3.13 µM worked out at 0%.

In a further assay the test system is Trypanosoma cruzi. As to the kind of experiment: Percentage of activity against Trypanosoma cruzi at 3.13 uM. The format is functional.
Details: not given
Summed up:
(§3)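 Mouse peritoneal macrophages, 30 000/well, infected after 24 h with about 100 000 T. cruzi trypomastigotes per well plus 2-fold drug dilutions (12.5–1.56 µM). Incubated 4 days at 37 °C, 5% CO2. Methanol-fixed, Giemsa-stained and scored microscopically as % reduction of total parasite load (free trypomastigotes plus intracellular amastigotes) versus untreated controls.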
For the compound `COc1ccc2nc3cc(Cl)ccc3c(NCCCN(CCCNc3c4ccc(Cl)cc4nc4ccc(OC)cc34)C(=O)C(CC(=O)OC3CCCCC3)NC(=O)OC(C)(C)C)c2c1` (stereo not drawn), the “Reduction of T. cruzi parasite load” value is 20%.

In the case of `COc1ccc2nc3cc(Cl)ccc3c(NCCCN(CCCNc3c4ccc(Cl)cc4nc4ccc(OC)cc34)C(=O)C(CN)NC(=O)OC(C)(C)C)c2c1` (stereo not drawn), the “Reduction of T. cruzi parasite load” value worked out at 40%.

A further assay relates to Leishmania infantum. As to the kind of experiment: Percentage of activity against Leishmania infantum at 6.25 uM; Toxic upon mouse primary peritoneal macrophages. The format is functional, organism-based.
Details: not given
Summed up: as §1
Take `COc1ccc2nc3cc(Cl)ccc3c(NCCCN(CCCNc3c4ccc(Cl)cc4nc4ccc(OC)cc34)C(=O)C(CN)NC(=O)OC(C)(C)C)c2c1` (stereo not drawn): the Cytotoxicity result was “Toxic”.

The test system of a further assay is Leishmania infantum. Description: Percentage of activity against Leishmania infantum at 3.13 uM. The format is functional.
Details: not given
The essentials: as §1
Consider `COc1ccc2nc3cc(Cl)ccc3c(NCCCN(CCCNc3c4ccc(Cl)cc4nc4ccc(OC)cc34)C(=O)C(CC(=O)OC3CCCCC3)NC(=O)OC(C)(C)C)c2c1` (stereo not drawn), for which the “Percent antileishmanial activity (reduction of parasite load)” value came to 60%.

Regarding `COc1ccc2nc3cc(Cl)ccc3c(NCCCN(CCCNc3c4ccc(Cl)cc4nc4ccc(OC)cc34)C(=O)C(CN)NC(=O)OC(C)(C)C)c2c1` (stereo not drawn), the “Percent antileishmanial activity (reduction of parasite load)” value was 0%.

The test system of the next assay is Trypanosoma brucei. As to the kind of experiment: Percentage of activity against Trypanosoma brucei at 3.13 uM. It counts as functional.
Details: not given
The essentials: (§4)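 Bloodstream-form T. brucei in HMI-9 medium, 10 000 parasites/well, exposed to 12.5, 6.25, 3.13 and 1.56 µM drug for 4 days. Read-out is % inhibition of parasite multiplication. Macrophage toxicity judged on mouse primary peritoneal macrophages.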
As to `COc1ccc2nc3cc(Cl)ccc3c(NCCCN(CCCNc3c4ccc(Cl)cc4nc4ccc(OC)cc34)C(=O)C(CC(=O)OC3CCCCC3)NC(=O)OC(C)(C)C)c2c1` (stereo not drawn), the Parasite growth inhibition came out at 100%.

`COc1ccc2nc3cc(Cl)ccc3c(NCCCN(CCCNc3c4ccc(Cl)cc4nc4ccc(OC)cc34)C(=O)C(CN)NC(=O)OC(C)(C)C)c2c1` (stereo not drawn) returned a Parasite growth inhibition of 100%.

Another assay relates to Trypanosoma cruzi. Description: In Vitro evaluation for the percentage of activity towards Trypanosoma cruzi at 6.25 uM Concentration; Toxic upon mouse primary peritoneal macrophages. It counts as functional, organism-based.
Details: not given
The essentials:
as §3
As for `COc1ccc2nc3cc(Cl)ccc3c(NCCCN(CCCNc3c4ccc(Cl)cc4nc4ccc(OC)cc34)C(=O)C(CN)NC(=O)OC(C)(C)C)c2c1` (stereo not drawn), the Cytotoxicity result was “Toxic”.

Another assay concerns Trypanosoma brucei. As to the kind of experiment: Percentage of activity against Trypanosoma brucei at 6.25 uM. It counts as functional.
Details: not given
Summed up: as §4
Regarding `COc1ccc2nc3cc(Cl)ccc3c(NCCCN(CCCNc3c4ccc(Cl)cc4nc4ccc(OC)cc34)C(=O)C(CC(=O)OC3CCCCC3)NC(=O)OC(C)(C)C)c2c1` (stereo not drawn), the “Inhibition of parasite multiplication” value is listed as 100%.

For the compound `COc1ccc2nc3cc(Cl)ccc3c(NCCCN(CCCNc3c4ccc(Cl)cc4nc4ccc(OC)cc34)C(=O)C(CN)NC(=O)OC(C)(C)C)c2c1` (stereo not drawn), the “Inhibition of parasite multiplication” value was 100%.

Another assay has as its system Trypanosoma cruzi. Description: Percentage of activity against Trypanosoma cruzi at 12.5 uM. It counts as functional.
Details: not given
Summed up: as §3
On to `COc1ccc2nc3cc(Cl)ccc3c(NCCCN(CCCNc3c4ccc(Cl)cc4nc4ccc(OC)cc34)C(=O)C(CC(=O)OC3CCCCC3)NC(=O)OC(C)(C)C)c2c1` (stereo not drawn), for which the “T. cruzi parasite load reduction” value was found to be 98%.

Another assay deals with Trypanosoma cruzi. Description: Percentage of activity against Trypanosoma cruzi at 1.56 uM. It counts as functional.
Details: not given
Summed up:
as §3
With `COc1ccc2nc3cc(Cl)ccc3c(NCCCN(CCCNc3c4ccc(Cl)cc4nc4ccc(OC)cc34)C(=O)C(CC(=O)OC3CCCCC3)NC(=O)OC(C)(C)C)c2c1` (stereo not drawn), the Parasite load reduction is listed as 0%.

Turning to `COc1ccc2nc3cc(Cl)ccc3c(NCCCN(CCCNc3c4ccc(Cl)cc4nc4ccc(OC)cc34)C(=O)C(CN)NC(=O)OC(C)(C)C)c2c1` (stereo not drawn), the Parasite load reduction was determined as 0%.

The next assay relates to Plasmodium falciparum. As to the kind of experiment: In vitro sensitivity for Plasmodium falciparum FcB1R. It counts as functional, organism-based.
Details: not given
Summed up: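 Asynchronous P. falciparum cultures in human erythrocytes (0.5% parasitemia, 1% haematocrit) exposed to serially diluted drug for 24 h at 37 °C. [3H]hypoxanthine (0.5 µCi/well) then added for a further 24 h. Uptake compared with drug-free controls on the same plate. IC50 taken from the concentration–response curve, averaged over independent experiments. DMSO ≤0.1%.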
For orientation: IC50 means the point on the concentration scale where inhibition reaches its midpoint. A lower IC50 goes with greater potency in that assay. Regarding `COc1ccc2nc3cc(Cl)ccc3c(NCCCN(CCCNc3c4ccc(Cl)cc4nc4ccc(OC)cc34)C(=O)C(CC(=O)OC3CCCCC3)NC(=O)OC(C)(C)C)c2c1` (stereo not drawn), the IC50 is 31 nM.

As for `COc1ccc2nc3cc(Cl)ccc3c(NCCCN(CCCNc3c4ccc(Cl)cc4nc4ccc(OC)cc34)C(=O)C(CN)NC(=O)OC(C)(C)C)c2c1` (stereo not drawn), the IC50 amounted to 307 nM. Compared with the last compound, the IC50 is about 9.9-fold higher.

In a further assay the test system is Trypanosoma cruzi. As to the kind of experiment: Percentage of activity against Trypanosoma cruzi at 12.5 uM; Toxic upon mouse primary peritoneal macrophages. The format is functional, organism-based.
Details: not given
Summed up:
as §3
Turning to `COc1ccc2nc3cc(Cl)ccc3c(NCCCN(CCCNc3c4ccc(Cl)cc4nc4ccc(OC)cc34)C(=O)C(CN)NC(=O)OC(C)(C)C)c2c1` (stereo not drawn), the Cytotoxicity result was “Toxic”.

The next assay deals with MRC5. As to the kind of experiment: Cytotoxicity on MRC-5 cells at 12.5 uM. It counts as functional. The following applies: Homo sapiens. Summed up:
as §2
`COc1ccc2nc3cc(Cl)ccc3c(NCCCN(CCCNc3c4ccc(Cl)cc4nc4ccc(OC)cc34)C(=O)C(CC(=O)OC3CCCCC3)NC(=O)OC(C)(C)C)c2c1` (stereo not drawn) showed a cytotoxicity at 12.5 µM of 100%.

Consider `COc1ccc2nc3cc(Cl)ccc3c(NCCCN(CCCNc3c4ccc(Cl)cc4nc4ccc(OC)cc34)C(=O)C(CN)NC(=O)OC(C)(C)C)c2c1` (stereo not drawn), for which the cytotoxicity at 12.5 µM came to 37%.

In the next assay the test system is Leishmania infantum. Description: Percentage of activity against Leishmania infantum 6.25 uM. The format is functional.
Details: not given
Summed up: as §1
With `COc1ccc2nc3cc(Cl)ccc3c(NCCCN(CCCNc3c4ccc(Cl)cc4nc4ccc(OC)cc34)C(=O)C(CC(=O)OC3CCCCC3)NC(=O)OC(C)(C)C)c2c1` (stereo not drawn), the “Antileishmanial activity (% reduction of parasite load)” value worked out at 80%.

For a further assay, the system named is MRC5. As to the kind of experiment: Cytotoxicity on MRC-5 cells at 25 uM. It counts as functional. The settings on record: Homo sapiens. The essentials: as §2
`COc1ccc2nc3cc(Cl)ccc3c(NCCCN(CCCNc3c4ccc(Cl)cc4nc4ccc(OC)cc34)C(=O)C(CC(=O)OC3CCCCC3)NC(=O)OC(C)(C)C)c2c1` (stereo not drawn) displayed a cytotoxicity at 25 µM of 100%.

In the case of `COc1ccc2nc3cc(Cl)ccc3c(NCCCN(CCCNc3c4ccc(Cl)cc4nc4ccc(OC)cc34)C(=O)C(CN)NC(=O)OC(C)(C)C)c2c1` (stereo not drawn), the cytotoxicity at 25 µM was 39%.

The subject of another assay is Leishmania infantum. As to the kind of experiment: Percentage of activity against Leishmania infantum at 12.5 uM Concentration; Toxic upon mouse primary peritoneal macrophages. It counts as functional, organism-based.
Details: not given
Summed up: as §1
With `COc1ccc2nc3cc(Cl)ccc3c(NCCCN(CCCNc3c4ccc(Cl)cc4nc4ccc(OC)cc34)C(=O)C(CC(=O)OC3CCCCC3)NC(=O)OC(C)(C)C)c2c1` (stereo not drawn), the Cytotoxicity entry was “Toxic”.

Take `COc1ccc2nc3cc(Cl)ccc3c(NCCCN(CCCNc3c4ccc(Cl)cc4nc4ccc(OC)cc34)C(=O)C(CN)NC(=O)OC(C)(C)C)c2c1` (stereo not drawn): the Cytotoxicity entry is “Toxic”.

The test system of another assay is Trypanosoma brucei. Description: Percentage of activity against Trypanosoma brucei at 12.5 uM. It counts as functional.
Details: not given
Summed up:
as §4
As for `COc1ccc2nc3cc(Cl)ccc3c(NCCCN(CCCNc3c4ccc(Cl)cc4nc4ccc(OC)cc34)C(=O)C(CC(=O)OC3CCCCC3)NC(=O)OC(C)(C)C)c2c1` (stereo not drawn), the “Inhibition of parasite multiplication” value came to 100%.

A further assay relates to MRC5. Description: Cytotoxicity on MRC-5 cells at 6.25 uM. The following applies: Homo sapiens. It counts as functional. The essentials: as §2
For `COc1ccc2nc3cc(Cl)ccc3c(NCCCN(CCCNc3c4ccc(Cl)cc4nc4ccc(OC)cc34)C(=O)C(CC(=O)OC3CCCCC3)NC(=O)OC(C)(C)C)c2c1` (stereo not drawn), the cytotoxicity at 6.25 µM is 100%.

As to `COc1ccc2nc3cc(Cl)ccc3c(NCCCN(CCCNc3c4ccc(Cl)cc4nc4ccc(OC)cc34)C(=O)C(CN)NC(=O)OC(C)(C)C)c2c1` (stereo not drawn), the cytotoxicity at 6.25 µM was 0%.

A further assay concerns Trypanosoma brucei. Description: Percentage of activity against Trypanosoma brucei at 1.56 uM. It counts as functional.
Details: not given
The essentials: as §4
On to `COc1ccc2nc3cc(Cl)ccc3c(NCCCN(CCCNc3c4ccc(Cl)cc4nc4ccc(OC)cc34)C(=O)C(CC(=O)OC3CCCCC3)NC(=O)OC(C)(C)C)c2c1` (stereo not drawn), for which the “Percent inhibition of parasite multiplication” value turned out to be 100%.

As for `COc1ccc2nc3cc(Cl)ccc3c(NCCCN(CCCNc3c4ccc(Cl)cc4nc4ccc(OC)cc34)C(=O)C(CN)NC(=O)OC(C)(C)C)c2c1` (stereo not drawn), the “Percent inhibition of parasite multiplication” value was 99%.

The next assay has as its system Trypanosoma cruzi. As to the kind of experiment: Percentage of activity against Trypanosoma cruzi at 6.25 uM Concentration.
Details: not given
It counts as functional. The essentials:
as §3
`COc1ccc2nc3cc(Cl)ccc3c(NCCCN(CCCNc3c4ccc(Cl)cc4nc4ccc(OC)cc34)C(=O)C(CC(=O)OC3CCCCC3)NC(=O)OC(C)(C)C)c2c1` (stereo not drawn): the “Reduction of T. cruzi parasite load” value is reported as 70%.
